Data from ChEMBL document CHEMBL5131576, “Turning the Other Cheek: Influence of the cis-Tetrafluorocyclohexyl Motif on Physicochemical and Metabolic Properties” (ACS Med Chem Lett, 2022).
Values after ≈ are worked out from the molar mass of the structure shown.

Legend:
[1] = Permeability across apical to basolateral side in MDCK cells pgp knock out incubated up to 180 mins by LC_MS/MS analysis; format: ADME, cell-based, Canis lupus familiaris; details: dog, read-out: permeability
In short: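 MDCK cells with the endogenously expressed canine MDR1 gene knocked out; transport measured in the apical-to-basolateral direction; apparent permeability reported in 10^-6 cm/s.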

[2] = Kinetic solubility of the compound; format: physicochemical

## CC(C(=O)Nc1ccc(C2CCCCC2)cc1)n1cncn1 (configuration not stated)
[1]
  Papp A→B at 3 h: 29.5 ×10⁻⁶ cm/s

## O=C(Nc1ccc([C@H]2[C@@H](F)[C@@H](F)C[C@@H](F)[C@H]2F)cc1)c1cn[nH]c1
[2]
  solubility kinetic: 136 µM (≈ 46.4 µg/mL)

## CN1CCN(C(=O)c2ccc([C@H]3[C@@H](F)[C@@H](F)C[C@@H](F)[C@H]3F)cc2)CC1=O
[1]
  Papp A→B at 3 h: 4.5 ×10⁻⁶ cm/s

## O=C(NCc1cc[nH]n1)c1ccc(C2CCCCC2)cc1
[1]
  Papp A→B at 3 h: 16.7 ×10⁻⁶ cm/s

## CN1CCN(C(=O)c2ccc([C@H]3[C@@H](F)[C@@H](F)C[C@@H](F)[C@H]3F)cc2)CC1
[1]
  Papp A→B at 3 h: 18.6 ×10⁻⁶ cm/s

## CN1CCN(C(=O)c2ccc(C3CCCCC3)cc2)CC1=O
[2]
  Kinetic_solubility: Soluble
[1]
  Papp A→B at 3 h: 10.9 ×10⁻⁶ cm/s

## O=C(NCCc1cccnc1)c1ccc(C2CCCCC2)cc1
[1]
  Papp A→B at 3 h: 23 ×10⁻⁶ cm/s

## CN1CCC(c2ccc(-c3ccc(C4CCCCC4)cc3)cn2)CC1
[2]
  Kinetic_solubility: Soluble

## CN(CCC#N)C(=O)c1ccc(C2CCCCC2)cc1
[1]
  Papp A→B at 3 h: 18.7 ×10⁻⁶ cm/s

## COCCC(=O)Nc1ccc([C@H]2[C@@H](F)[C@@H](F)C[C@@H](F)[C@H]2F)cc1
[1]
  Papp A→B at 3 h: 18.1 ×10⁻⁶ cm/s

## COCCN(C)C(=O)c1ccc(C2CCCCC2)cc1
[1]
  Papp A→B at 3 h: 9.4 ×10⁻⁶ cm/s

## O=C(Cc1cccnc1)Nc1ccc([C@H]2[C@@H](F)[C@@H](F)C[C@@H](F)[C@H]2F)cc1
[1]
  Papp A→B at 3 h: 15 ×10⁻⁶ cm/s

## O=C(c1ccc(C2CCCCC2)cc1)N1CC(O)C1
[2]
  Kinetic_solubility: Soluble
[1]
  Papp A→B at 3 h: 26 ×10⁻⁶ cm/s

## CN1CCN(C(=O)c2ccc(C3CCCCC3)cc2)CC1
[2]
  Kinetic_solubility: Soluble
[1]
  Papp A→B at 3 h: 20.3 ×10⁻⁶ cm/s

## NC(=O)CCNC(=O)c1ccc([C@H]2[C@@H](F)[C@@H](F)C[C@@H](F)[C@H]2F)cc1
[1]
  Papp A→B at 3 h: 0.4 ×10⁻⁶ cm/s

## O=C(NCCN1CCCC1=O)c1ccc([C@H]2[C@@H](F)[C@@H](F)C[C@@H](F)[C@H]2F)cc1
[1]
  Papp A→B at 3 h: 3.5 ×10⁻⁶ cm/s

## CN(Cc1cccnc1)C(=O)c1ccc([C@H]2[C@@H](F)[C@@H](F)C[C@@H](F)[C@H]2F)cc1
[1]
  Papp A→B at 3 h: 16.3 ×10⁻⁶ cm/s

## O=C(Nc1ccc(C2CCCCC2)cc1)[C@H]1CC1(F)F
[2]
  Kinetic_solubility: < 1 µM

## O=C(NCCN1CCCC1=O)c1ccc(C2CCCCC2)cc1
[1]
  Papp A→B at 3 h: 15.5 ×10⁻⁶ cm/s

## CC(=O)N1CC(C(=O)Nc2ccc([C@H]3[C@@H](F)[C@@H](F)C[C@@H](F)[C@H]3F)cc2)C1
[1]
  Papp A→B at 3 h: 0.6 ×10⁻⁶ cm/s

## COCCN(C)C(=O)c1ccc([C@H]2[C@@H](F)[C@@H](F)C[C@@H](F)[C@H]2F)cc1
[1]
  Papp A→B at 3 h: 9.4 ×10⁻⁶ cm/s

## O=C(NCC1CCOCC1)c1ccc(C2CCCCC2)cc1
[1]
  Papp A→B at 3 h: 35.9 ×10⁻⁶ cm/s

## O=C(c1ccc([C@H]2[C@@H](F)[C@@H](F)C[C@@H](F)[C@H]2F)cc1)N1CC(O)C1
[1]
  Papp A→B at 3 h: 6.7 ×10⁻⁶ cm/s

## CN(C)CCC(=O)Nc1ccc(C2CCCCC2)cc1
[1]
  Papp A→B at 3 h: 10.8 ×10⁻⁶ cm/s

## c1ncc(-c2ccc(C3CCCCC3)cc2)cn1
[2]
  Kinetic_solubility: Soluble

## CN(Cc1cccnc1)C(=O)c1ccc(C2CCCCC2)cc1
[1]
  Papp A→B at 3 h: 12.1 ×10⁻⁶ cm/s

## O=C(CC1CCOCC1)Nc1ccc(C2CCCCC2)cc1
[2]
  Kinetic_solubility: < 1 µM

## O=C(Nc1ccc(C2CCCCC2)cc1)c1cn[nH]c1
[2]
  Kinetic_solubility: < 1 µM

## CC(=O)N1CC(C(=O)Nc2ccc(C3CCCCC3)cc2)C1
[1]
  Papp A→B at 3 h: 18.7 ×10⁻⁶ cm/s

## O=C(NCC1CCOCC1)c1ccc([C@H]2[C@@H](F)[C@@H](F)C[C@@H](F)[C@H]2F)cc1
[1]
  Papp A→B at 3 h: 20.3 ×10⁻⁶ cm/s

## O=C(NCc1cc[nH]n1)c1ccc([C@H]2[C@@H](F)[C@@H](F)C[C@@H](F)[C@H]2F)cc1
[1]
  Papp A→B at 3 h: 2.1 ×10⁻⁶ cm/s

## NC(=O)CCNC(=O)c1ccc(C2CCCCC2)cc1
[1]
  Papp A→B at 3 h: 14.7 ×10⁻⁶ cm/s

## O=C(Cc1cccnc1)Nc1ccc(C2CCCCC2)cc1
[2]
  Kinetic_solubility: < 1 µM
[1]
  Papp A→B at 3 h: 19.9 ×10⁻⁶ cm/s

## N#CCC(=O)Nc1ccc([C@H]2[C@@H](F)[C@@H](F)C[C@@H](F)[C@H]2F)cc1
[1]
  Papp A→B at 3 h: 16 ×10⁻⁶ cm/s

## O=C(Cn1ccnc1)Nc1ccc([C@H]2[C@@H](F)[C@@H](F)C[C@@H](F)[C@H]2F)cc1
[1]
  Papp A→B at 3 h: 0.9 ×10⁻⁶ cm/s

## COCCC(=O)Nc1ccc(C2CCCCC2)cc1
[1]
  Papp A→B at 3 h: 22.2 ×10⁻⁶ cm/s

## O=C(COCC(F)F)Nc1ccc(C2CCCCC2)cc1
[2]
  Kinetic_solubility: < 1 µM

## CN(CCC#N)C(=O)c1ccc([C@H]2[C@@H](F)[C@@H](F)C[C@@H](F)[C@H]2F)cc1
[1]
  Papp A→B at 3 h: 8.1 ×10⁻⁶ cm/s

## CN(C)CCC(=O)Nc1ccc([C@H]2[C@@H](F)[C@@H](F)C[C@@H](F)[C@H]2F)cc1
[1]
  Papp A→B at 3 h: 3.7 ×10⁻⁶ cm/s

## N#CCC(=O)Nc1ccc(C2CCCCC2)cc1
[1]
  Papp A→B at 3 h: 18.6 ×10⁻⁶ cm/s

## CC(C(=O)Nc1ccc([C@H]2[C@@H](F)[C@@H](F)C[C@@H](F)[C@H]2F)cc1)n1cncn1 (some centres not stated)
[1]
  Papp A→B at 3 h: 5.5 ×10⁻⁶ cm/s

## NS(=O)(=O)c1cccc(-c2ccc(C3CCCCC3)cc2)c1
[2]
  Kinetic_solubility: Soluble

## O=C(Cn1ccnc1)Nc1ccc(C2CCCCC2)cc1
[1]
  Papp A→B at 3 h: 11.1 ×10⁻⁶ cm/s
